From ChEMBL document CHEMBL4033743, “Design, synthesis, and structure-activity relationships of pyrimido[4,5-b]indole-4-amines as microtubule depolymerizing agents that are effective against multidrug resistant cells” (Bioorg Med Chem Lett, 2017)
Activity calls are given as the source filed them.

What was measured:
[1] = Antiproliferative activity against human SKOV3-MDR1-M6/6 cells by SRB assay; type: functional, cell-based
How it was run: (§1)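 Antiproliferative IC50s were measured by SRB assay in isogenic cell-line pairs. For Pgp-mediated resistance, the pair was parental SK-OV-3 ovarian cancer cells and Pgp-expressing SK-OV-3 MDR-1-M6/6 cells. For βIII-tubulin-mediated resistance, the pair was parental HeLa cells and βIII-tubulin-expressing HeLa cells.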

[2] = tested on: HeLa; experiment: Antiproliferative activity against human HeLa cells expressing beta3-tubulin by SRB assay; type: functional, cell-based; how it was run: as §1
[3] = Ratio of EC50 for induction of microtubule depolymerization in rat A10 cells to IC50 for antiproliferative activity against human MDA-MB-435 cells
[4] = Inhibition of bovine brain tubulin assembly; set-up: species or system Bos taurus
[5] = tested on: SK-OV-3; experiment: Antiproliferative activity against human SKOV3 cells by SRB assay; type: functional, cell-based; how it was run: as §1
[6] = tested on: MDA-MB-435; experiment: Antiproliferative activity against human MDA-MB-435 cells by SRB assay; type: functional, cell-based
How it was run: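 Proliferation of MDA-MB-435 melanoma cells was read by sulforhodamine B (SRB) assay. IC50 was taken as the concentration causing 50% inhibition of proliferation.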

[7] = Induction of microtubule depolymerization in rat A10 cells assessed as cellular microtubule loss incubated for 18 hrs by indirect immunofluorescence assay; type: cell-based; conditions: A10, 18 h
How it was run: (§2)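 Cellular microtubule loss was scored. EC50 was defined as the concentration causing 50% loss of cellular microtubules.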

[8] = species: Bos taurus; experiment: Inhibition of [3H]colchicine binding to bovine brain tubulin at 5 uM
[9] = Resistance index, ratio of IC50 for antiproliferative activity against human SKOV3-MDR1-M6/6 cells to IC50 for antiproliferative activity against human SKOV3 cells; type: functional
How it was run: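 Relative resistance (Rr) was calculated as the SRB IC50 in Pgp-expressing SK-OV-3 MDR-1-M6/6 cells divided by the SRB IC50 in parental SK-OV-3 cells.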

[10] = tested on: HeLa; experiment: Antiproliferative activity against human HeLa cells by SRB assay; type: functional, cell-based; how it was run: as §1
[11] = tested on: HeLa; experiment: Resistance index, ratio of IC50 for antiproliferative activity against human HeLa cells expressing beta3-tubulin cells to IC50 for antiproliferative activity against human HeLa cells; type: functional
How it was run: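 Relative resistance (Rr) was calculated as the SRB IC50 in βIII-tubulin-expressing HeLa cells divided by the SRB IC50 in parental HeLa cells.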

[12] = species: Rattus norvegicus; experiment: Induction of microtubule depolymerization in rat A10 cells assessed as cellular microtubule loss up to 40 uM incubated for 18 hrs by indirect immunofluorescence assay; type: cell-based; how it was run: as §2

| SMILES | IC50 [1] | IC50 [2] | Ratio [3] | IC50 [4] | IC50 [5] | IC50 [6] | EC50 [7] | inhibition [8] | Ratio IC50 [9] | IC50 [10] | Ratio IC50 [11] | Activity [12] |
| --- | --- | --- | --- | --- | --- | --- | --- | --- | --- | --- | --- | --- |
| COc1ccc2c(c1)CCCN2c1nc(N)nc2[nH]c3ccccc3c12 | 135 nM | 87 nM | 2.8 | 2200 nM | 83.2 nM | 54.4 nM | 150 nM | 71% | 1.6 | 72.1 nM | 1.2 | – |
| COc1ccc(N(C)c2nc(N)nc3[nH]c4cccc(Cl)c4c23)cc1 | – | – | – | – | – | 3900 nM | – | – | – | – | – | inactive |
| COc1ccc(N(C)c2nc(N)nc3[nH]c4cccc(C)c4c23)cc1 | – | – | 6.5 | – | – | 220 nM | 1400 nM | – | – | – | – | – |
| CSc1ccc(N(C)c2nc(N)nc3[nH]c4ccccc4c23)cc1 | 160 nM | 78.4 nM | 12 | 2300 nM | 156 nM | 89.1 nM | 1100 nM | 67% | 1 | 118 nM | 0.7 | – |
| COc1ccc(N(C)c2ncnc3[nH]c4ccccc4c23)cc1 | 224 nM | 99.5 nM | 9.2 | 2300 nM | 173 nM | 130 nM | 1200 nM | 62% | 1.4 | 142 nM | 0.8 | – |
| COc1ccc(N(C)c2nc(C)nc3[nH]c4ccccc4c23)cc1 | 78 nM | 31.8 nM | 3.8 | 1200 nM | 60.5 nM | 33.9 nM | 130 nM | 67% | 1.3 | 50.5 nM | 0.6 | – |
| COc1ccc2c(c1)CCCN2c1nc(N)nc2[nH]c3cccc(Cl)c3c12 | – | – | 15 | – | – | 271 nM | 3700 nM | – | – | – | – | – |
